{"data": "Results of several laboratories", "target": "Tyrosine-protein kinase Fes/Fps (FES, Homo sapiens, UniProt P07332)"}
{"Structure (SMILES)": "F[C@@H]1CCN(c2nccc(-c3cnn4ncccc34)n2)C1", "read-out": "binding", "concentration": "1 µM", "remaining binding": "77%"}
{"Structure (SMILES)": "Cc1nccc(COC(=O)N2C[C@@H]3[C@@H](CNC(=O)c4ccc5[nH]nnc5c4)[C@@H]3C2)n1", "read-out": "cell-free assay", "method": "competition with immobilised ligand", "concentration": "1 µM", "remaining binding": "99%"}
{"Structure (SMILES)": "c1cnn2ncc(-c3ccnc(N4CCC45COC5)n3)c2c1", "read-out": "binding", "concentration": "1 µM", "remaining binding": "95%"}
{"Structure (SMILES)": "CNC(=O)[C@@H]1CC[C@@H](n2c(-c3ccc4cnccc4c3)nc3ccc(C(=O)NCc4cccc(C(N)=O)c4)cc32)C1", "read-out": "binding", "method": "competition with immobilised ligand", "concentration": "1 µM", "remaining binding": "86%"}
{"Structure (SMILES)": "CN(CCCC(F)(F)F)c1nccc(-c2cnn3ncccc23)n1", "read-out": "binding", "concentration": "1 µM", "remaining binding": "95%"}
{"Structure (SMILES)": "COc1cnc(Nc2cccc(S(N)(=O)=O)c2)nc1N1CCN(c2ccccc2)C(=O)C1", "read-out": "binding", "method": "competition with immobilised ligand", "concentration": "1 µM", "remaining binding": "100%"}
{"Structure (SMILES)": "Cc1c(NC(=O)c2cc(C(N)=O)nc3cc(F)ccc23)c(C(F)(F)F)nn1Cc1ccc(C(C)(C)C)cc1", "read-out": "cell-free assay", "method": "competition with immobilised ligand", "concentration": "1 µM", "remaining binding": "100%"}
{"Structure (SMILES)": "O=C(Nc1c[nH]nc1C(=O)NC1CCNCC1)c1cc(F)cc(F)c1", "read-out": "binding", "method": "competition with immobilised ligand", "concentration": "1 µM", "remaining binding": "100%"}
{"Structure (SMILES)": "O=C(NCCCN1CCOCC1)c1ccc(Nc2nccc(-c3cc4ccccc4s3)n2)cc1", "read-out": "binding", "method": "competition with immobilised ligand", "concentration": "1 µM", "remaining binding": "85%"}
{"Structure (SMILES)": "c1cncc(-c2cccc(Nc3nccc(NC4CCCCC4)n3)c2)c1", "read-out": "binding", "method": "competition with immobilised ligand", "concentration": "10 µM", "remaining binding": "80%"}
{"Structure (SMILES)": "N[C@@H]1CCN(c2nccc(-c3cnn4ncccc34)n2)C1", "read-out": "binding", "concentration": "1 µM", "remaining binding": "100%"}
{"Structure (SMILES)": "CN(C)C(=O)Cn1cc(-c2nc([C@@](C)(c3ccc(-c4cnc(N)nc4)cc3)C3CC3)no2)cn1", "read-out": "cell-free assay", "method": "competition with immobilised ligand", "concentration": "1 µM", "remaining binding": "100%"}
{"Structure (SMILES)": "O=C(c1ccc(Nc2ncc(Cl)c(-c3ccc(Cl)s3)n2)cc1)N1CCC(N2CCCC2)CC1", "read-out": "binding", "method": "competition with immobilised ligand", "concentration": "1 µM", "remaining binding": "59%"}
{"Structure (SMILES)": "COCCOc1nc(-c2ccc(Cl)nc2)nc2c1CN(C(=O)c1ncn3ccccc13)CC2", "read-out": "cell-free assay", "method": "competition with immobilised ligand", "concentration": "0.1 µM", "remaining binding": "100%"}
{"Structure (SMILES)": "CN(C)c1nccc(-c2cnn3ncccc23)n1", "read-out": "binding", "concentration": "1 µM", "remaining binding": "100%"}
{"Structure (SMILES)": "COc1cc(-c2cn(C3CCc4c(F)cccc4N(CC(F)(F)F)C3=O)nn2)ccc1-n1cnc(C)c1 (stereo not shown)", "read-out": "cell-free assay", "method": "competition with immobilised ligand", "concentration": "1 µM", "remaining binding": "100%"}
{"Structure (SMILES)": "C[C@@H]1CCN(c2nccc(-c3cnn4ncccc34)n2)C1", "read-out": "binding", "concentration": "1 µM", "remaining binding": "100%"}
{"Structure (SMILES)": "CN([C@@H]1CCc2c(CC(=O)O)c3ccccc3n2C1)S(=O)(=O)c1ccc(F)cc1", "read-out": "cell-free assay", "method": "competition with immobilised ligand", "concentration": "1 µM", "remaining binding": "79%"}
{"Structure (SMILES)": "O=C(c1ccc(Nc2ncc(Cl)c(-c3cc4ccccc4s3)n2)cc1)N1CCC(N2CCCC2)CC1", "read-out": "binding", "method": "competition with immobilised ligand", "concentration": "1 µM", "remaining binding": "74%"}
{"Structure (SMILES)": "CCN1CCN(Cc2ccc(C(=O)Nc3ccc(C)c(Oc4ccc5c(c4)CC(=O)N5)c3)cc2C(F)(F)F)CC1", "read-out": "binding", "method": "competition with immobilised ligand", "concentration": "1 µM", "remaining binding": "97%"}
{"Structure (SMILES)": "CCS(=O)(=O)c1cc2cc(C[C@@](O)(CC(C)(C)c3ccc(F)cc3C(N)=O)C(F)(F)F)[nH]c2cn1", "read-out": "cell-free assay", "method": "competition with immobilised ligand", "concentration": "1 µM", "remaining binding": "100%"}
{"Structure (SMILES)": "CC1CCCN1c1nccc(-c2cnn3ncccc23)n1 (stereo not shown)", "read-out": "binding", "concentration": "1 µM", "remaining binding": "100%"}
